What was measured:
[1] = test system: Saccharomyces cerevisiae; test: DNA damaging activity against RS322YK rad52 DNA repair gene deficient Saccharomyces cerevisiae mutant assessed as drug level required to produce 12 mm zone of inhibition after 48 hrs; format: functional
Method in brief: (§1)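 Yeast agar-well diffusion: strain plated on YPD agar (7 mm layer); 6 mm wells cut with cork borer; sample dissolved in DMSO-MeOH (1:1), 100 μl per well. Plates read after 48 h at 30°. IC12 = concentration (μg/ml) giving a 12 mm inhibition zone, taken from dose-response curves by linear regression (log dose as Y, zone size as X).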

[2] = test system: Saccharomyces cerevisiae; test: DNA damaging activity against RS188N rad DNA repair gene expressing wild type Saccharomyces cerevisiae assessed as drug level required to produce 12 mm zone of inhibition after 48 hrs; format: functional; method in brief: as §1
[3] = test system: Saccharomyces cerevisiae; test: DNA damaging activity against RS167N rad6 DNA repair gene deficient Saccharomyces cerevisiae mutant assessed as drug level required to produce 12 mm zone of inhibition after 48 hrs; format: functional; method in brief: as §1
[4] = test system: P388; test: Cytotoxicity against mouse P388 cells; format: functional, cell-based

| Compound | IC12 [1] [µg/mL] | IC12 [2] [µg/mL] | IC12 [3] [µg/mL] | IC50 [4] [µM] |
| --- | --- | --- | --- | --- |
| CC(C)C(O)(CO)CC[C@@H](C)[C@H]1CC[C@H]2[C@@H]3[C@H](O)C=C4C[C@@H](O)CC[C@]4(C)[C@H]3CC[C@]12C (stereo partly drawn) | 1 | > 100 |  |  |
| C=C(CC[C@@H](C)[C@H]1CC[C@H]2[C@@H]3[C@H](O)C=C4C[C@@H](O)CC[C@]4(C)[C@H]3CC[C@]12C)C(C)C | 8 | > 1500 | 12 | 4.3 |
| COC1=C(N)C(=O)c2nc(-c3nc(C(=O)O)c(C)c(-c4ccc(OC)c(OC)c4O)c3N)ccc2C1=O [STREPTONIGRIN] | 0.4 |  | 2.4 |  |
| CC(C)C1(CC[C@@H](C)[C@H]2CC[C@H]3[C@@H]4[C@H](O)C=C5C[C@@H](O)CC[C@]5(C)[C@H]4CC[C@]23C)CO1 (stereo partly drawn) | 0.4 | > 50 | 6 |  |
| CC[C@@]1(O)C(=O)OCc2c1cc1n(c2=O)Cc2cc3ccccc3nc2-1 [CAMPTOTHECIN] | 0.6 |  | 8.7 |  |

From ChEMBL document CHEMBL1150057, “Bioactive ergost-5-ene-3 beta, 7 alpha-diol derivatives from Pseudobersama mossambicensis” (J Nat Prod, 1992)
